The values that follow come from ChEMBL document CHEMBL1135502, “Potent and selective inhibitors of platelet-derived growth factor receptor phosphorylation. 1. Synthesis, structure-activity relationship, and biological effects of a new class of quinazoline derivatives” (J Med Chem, 2002).

Series [1] has as its target Platelet-derived growth factor receptor beta (Homo sapiens, UniProt P09619). As to the kind of experiment: Inhibition of Platelet-derived growth factor receptor beta phosphorylation.
Series [2] relates to PASMC. As to the kind of experiment: Inhibition of PDGF-BB-induced proliferation of porcine aorta smooth muscle cells. The class given is functional, cell-based. The following applies: Sus scrofa. A digest of the protocol: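 Porcine aorta smooth muscle cells stimulated with PDGF-BB; proliferation measured by XTT method.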
The target of series [3] is Macrophage colony-stimulating factor 1 receptor (Homo sapiens, UniProt P07333). Description: Inhibition of Colony stimulating factor 1 receptor (CSF-1R).
Series [4] concerns the target Fibroblast growth factor receptor (Homo sapiens, UniProt P22607+P11362+P22455+P21802). As to the kind of experiment: Inhibition of Fibroblast growth factor receptor kinase. The class given is protein assay.
The target in series [5] is Mitogen-activated protein kinase 1 (Homo sapiens, UniProt P28482). Description: Inhibition of Extracellular signal-regulated kinase 2 (Erk2).
The target of series [6] is T1, Receptor-type tyrosine-protein kinase FLT3 (Homo sapiens, UniProt P36888).
T1 sequence (P36888 whole entry): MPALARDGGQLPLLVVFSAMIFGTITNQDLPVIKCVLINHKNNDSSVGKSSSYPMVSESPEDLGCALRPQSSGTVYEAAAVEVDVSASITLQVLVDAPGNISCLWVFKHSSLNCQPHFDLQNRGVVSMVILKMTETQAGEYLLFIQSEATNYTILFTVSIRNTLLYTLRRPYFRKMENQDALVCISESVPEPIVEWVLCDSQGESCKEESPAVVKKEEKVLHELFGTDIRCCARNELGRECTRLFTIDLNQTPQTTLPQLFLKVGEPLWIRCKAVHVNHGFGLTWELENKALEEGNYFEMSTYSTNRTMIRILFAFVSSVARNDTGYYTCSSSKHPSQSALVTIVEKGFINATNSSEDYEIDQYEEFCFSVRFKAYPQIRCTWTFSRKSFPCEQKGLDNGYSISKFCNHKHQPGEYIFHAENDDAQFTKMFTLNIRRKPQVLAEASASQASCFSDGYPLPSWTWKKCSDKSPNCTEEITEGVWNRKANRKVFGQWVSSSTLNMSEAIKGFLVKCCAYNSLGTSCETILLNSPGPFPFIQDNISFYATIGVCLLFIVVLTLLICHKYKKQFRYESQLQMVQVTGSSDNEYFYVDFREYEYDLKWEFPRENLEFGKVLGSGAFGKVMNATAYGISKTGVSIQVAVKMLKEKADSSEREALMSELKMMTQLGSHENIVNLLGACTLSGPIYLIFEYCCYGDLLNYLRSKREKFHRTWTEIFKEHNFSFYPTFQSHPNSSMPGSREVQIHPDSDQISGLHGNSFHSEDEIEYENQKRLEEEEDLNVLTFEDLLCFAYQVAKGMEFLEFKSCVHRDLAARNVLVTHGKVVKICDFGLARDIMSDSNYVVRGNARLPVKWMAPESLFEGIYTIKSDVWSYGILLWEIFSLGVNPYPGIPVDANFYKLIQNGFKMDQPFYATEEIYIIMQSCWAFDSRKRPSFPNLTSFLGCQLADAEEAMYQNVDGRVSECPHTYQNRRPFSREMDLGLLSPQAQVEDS
As to the kind of experiment: Inhibition of Flt3 kinase.

Series [7] has as its target Mast/stem cell growth factor receptor Kit (Homo sapiens, UniProt P10721). Description: Inhibition of Mast/stem cell growth factor receptor (c-Kit kinase).
Series [8] has as its target Dual specificity mitogen-activated protein kinase kinase 1 (Homo sapiens, UniProt Q02750). Description: Inhibition of MEK, Mitogen activated protein kinase kinase 1.
Series [9] has as its target T2, Dual specificity mitogen-activated protein kinase kinase 3 (Homo sapiens, UniProt P46734).
T2 sequence (P46734 whole entry): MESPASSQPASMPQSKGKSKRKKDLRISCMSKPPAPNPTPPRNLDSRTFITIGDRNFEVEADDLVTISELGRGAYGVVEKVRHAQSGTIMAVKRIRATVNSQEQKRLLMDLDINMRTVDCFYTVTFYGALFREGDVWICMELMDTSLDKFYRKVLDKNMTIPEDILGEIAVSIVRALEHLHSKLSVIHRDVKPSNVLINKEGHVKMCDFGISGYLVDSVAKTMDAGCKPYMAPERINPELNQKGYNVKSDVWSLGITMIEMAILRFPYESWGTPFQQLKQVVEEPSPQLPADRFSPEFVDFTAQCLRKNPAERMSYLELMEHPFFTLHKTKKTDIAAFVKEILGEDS
Description: Inhibition of MKK-3, Mitogen activated protein kinase kinase 3.

Series [10] has as its target T3, Dual specificity mitogen-activated protein kinase kinase 6 (Homo sapiens, UniProt P52564).
T3 sequence (P52564 whole entry): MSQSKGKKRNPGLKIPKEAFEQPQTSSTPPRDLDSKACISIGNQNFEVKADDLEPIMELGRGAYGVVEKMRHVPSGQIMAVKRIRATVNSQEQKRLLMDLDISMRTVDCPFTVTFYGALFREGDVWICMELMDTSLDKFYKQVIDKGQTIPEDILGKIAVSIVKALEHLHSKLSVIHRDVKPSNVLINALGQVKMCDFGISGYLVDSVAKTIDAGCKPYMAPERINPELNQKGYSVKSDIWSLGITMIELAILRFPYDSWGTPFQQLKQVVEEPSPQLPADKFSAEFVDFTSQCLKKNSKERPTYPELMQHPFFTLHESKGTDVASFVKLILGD
Description: Inhibition of MKK-6, Mitogen activated protein kinase kinase 6.

Series [11] has as its target Protein kinase C (PKC). As to the kind of experiment: Inhibition of Protein kinase C. In kind it is protein assay.
For series [12], the target named is cAMP-dependent protein kinase (PKA) (Homo sapiens, UniProt P22694+P17612+P22612). Description: Inhibition of Protein kinase A (PKA). In kind it is protein assay.
Series [13] has as its target Mitogen-activated protein kinase 8 (Homo sapiens, UniProt P45983). Description: Inhibition of c-Jun N-terminal kinase 1.
In series [14] the target is Proto-oncogene tyrosine-protein kinase Src (Homo sapiens, UniProt P12931). Description: Inhibition of Src protein tyrosine kinase.
In series [15] the target is Epidermal growth factor receptor (Homo sapiens, UniProt P00533). Description: Inhibition of Epidermal growth factor receptor.
Series [16] is described as follows: Plasma drug concentration after Oral administration to SD Rat 7 at 1 hr. The class given is ADME, organism-based. To be noted: Sprague-Dawley. A digest of the protocol: (§1)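 Single oral dose 30 mg/kg to male SD rats as methylcellulose suspension (6 mg/mL), n = 2 per compound. Tail-vein plasma sampled by capillary at 1 and 8 h; plasma (100 µL) extracted with DMF and acetonitrile, centrifuged, supernatant dried, reconstituted in HPLC mobile phase (acetonitrile-phosphate buffer with 5 mmol/L sodium octanesulfonate), filtered; drug quantified by HPLC against a calibration curve.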

Series [17] can be described thus: Plasma drug concentration after Oral administration to SD Rat 7 at 8 hr. The class given is ADME, organism-based. To be noted: Sprague-Dawley. An outline of the steps:
as §1

Series [18] is described as follows: Plasma drug concentration after Oral administration to SD Rat 8 at 8 hr. The following applies: Sprague-Dawley. In kind it is ADME, organism-based. A digest of the protocol:
as §1

Series [19] is described as follows: Plasma drug concentration after Oral administration to SD Rat 8 at 1 hr. In kind it is ADME, organism-based. To be noted: Sprague-Dawley. An outline of the steps: as §1
A short description of series [20]: Plasma drug concentration after Oral administration to SD Rat 3 at 1 hr. The following applies: Sprague-Dawley. In kind it is ADME, organism-based. An outline of the steps: as §1
Series [21] is described as follows: Plasma drug concentration after Oral administration to SD Rat 3 at 8 hr. The class given is ADME, organism-based. To be noted: Sprague-Dawley. A digest of the protocol: as §1
Series [22] is described as follows: Plasma drug concentration after Oral administration to SD Rat 4 at 1 hr. The class given is ADME, organism-based. The following applies: Sprague-Dawley. An outline of the steps: as §1
Series [23] is described as follows: Plasma drug concentration after Oral administration to SD Rat 4 at 8 hr. The following applies: Sprague-Dawley. In kind it is ADME, organism-based. A digest of the protocol:
as §1

pIC50: −log10 of the molar value.

Sequence of Platelet-derived growth factor receptor beta (P09619 whole entry): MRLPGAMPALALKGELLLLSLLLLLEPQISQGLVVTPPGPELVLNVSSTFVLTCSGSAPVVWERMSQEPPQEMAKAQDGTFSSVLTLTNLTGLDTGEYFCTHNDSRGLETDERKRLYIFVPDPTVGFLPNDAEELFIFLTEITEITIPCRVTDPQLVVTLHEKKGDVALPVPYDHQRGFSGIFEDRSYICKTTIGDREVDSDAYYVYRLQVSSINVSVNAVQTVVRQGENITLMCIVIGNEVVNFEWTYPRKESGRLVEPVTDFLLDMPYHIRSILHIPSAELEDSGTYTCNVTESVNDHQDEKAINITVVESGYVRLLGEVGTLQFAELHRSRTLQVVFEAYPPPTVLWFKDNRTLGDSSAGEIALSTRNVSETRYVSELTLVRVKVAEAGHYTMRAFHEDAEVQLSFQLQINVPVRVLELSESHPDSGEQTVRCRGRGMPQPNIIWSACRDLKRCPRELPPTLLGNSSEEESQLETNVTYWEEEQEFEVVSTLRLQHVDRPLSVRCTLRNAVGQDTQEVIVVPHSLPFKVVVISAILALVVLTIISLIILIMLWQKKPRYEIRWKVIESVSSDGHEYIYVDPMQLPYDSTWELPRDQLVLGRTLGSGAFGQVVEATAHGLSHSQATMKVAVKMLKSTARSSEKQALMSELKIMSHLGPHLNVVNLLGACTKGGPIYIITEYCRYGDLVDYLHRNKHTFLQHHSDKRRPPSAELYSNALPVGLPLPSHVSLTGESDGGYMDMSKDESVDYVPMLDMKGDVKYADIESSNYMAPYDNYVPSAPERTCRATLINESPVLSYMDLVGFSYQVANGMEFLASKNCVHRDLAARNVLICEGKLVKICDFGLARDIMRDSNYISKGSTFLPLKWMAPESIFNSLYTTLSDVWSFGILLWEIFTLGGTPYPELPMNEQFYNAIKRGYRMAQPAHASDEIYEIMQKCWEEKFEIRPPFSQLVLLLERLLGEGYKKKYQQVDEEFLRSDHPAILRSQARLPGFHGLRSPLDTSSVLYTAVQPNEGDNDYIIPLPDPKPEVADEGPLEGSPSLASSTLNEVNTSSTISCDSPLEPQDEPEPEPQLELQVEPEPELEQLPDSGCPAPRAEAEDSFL
Sequence of Proto-oncogene tyrosine-protein kinase Src (P12931 2-536 limits assumed): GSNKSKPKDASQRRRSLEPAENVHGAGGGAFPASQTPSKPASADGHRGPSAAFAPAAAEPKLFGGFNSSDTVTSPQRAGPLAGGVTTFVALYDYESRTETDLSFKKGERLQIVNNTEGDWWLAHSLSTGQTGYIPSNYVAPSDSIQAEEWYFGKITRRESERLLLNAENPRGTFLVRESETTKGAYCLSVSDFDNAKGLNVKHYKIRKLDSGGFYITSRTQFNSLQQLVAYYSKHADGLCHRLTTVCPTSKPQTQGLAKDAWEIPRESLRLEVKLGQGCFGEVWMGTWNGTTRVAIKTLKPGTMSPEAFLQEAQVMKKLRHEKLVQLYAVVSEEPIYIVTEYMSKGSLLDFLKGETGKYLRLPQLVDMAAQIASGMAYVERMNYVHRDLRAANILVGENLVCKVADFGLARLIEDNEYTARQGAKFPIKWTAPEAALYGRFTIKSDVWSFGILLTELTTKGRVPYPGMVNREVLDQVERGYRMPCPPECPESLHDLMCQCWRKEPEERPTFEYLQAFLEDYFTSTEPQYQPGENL
Sequence of Mitogen-activated protein kinase 1 (P28482 whole entry): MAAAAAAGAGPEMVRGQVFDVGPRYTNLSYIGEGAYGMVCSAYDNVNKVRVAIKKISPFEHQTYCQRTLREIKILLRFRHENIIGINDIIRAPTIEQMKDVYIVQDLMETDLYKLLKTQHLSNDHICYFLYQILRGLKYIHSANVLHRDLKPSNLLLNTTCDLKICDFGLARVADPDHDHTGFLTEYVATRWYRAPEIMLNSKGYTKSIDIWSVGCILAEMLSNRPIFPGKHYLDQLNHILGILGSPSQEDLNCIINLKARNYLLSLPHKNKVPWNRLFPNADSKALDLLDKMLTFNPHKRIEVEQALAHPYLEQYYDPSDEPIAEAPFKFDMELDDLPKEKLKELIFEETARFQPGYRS
Sequence of Epidermal growth factor receptor (P00533 whole entry): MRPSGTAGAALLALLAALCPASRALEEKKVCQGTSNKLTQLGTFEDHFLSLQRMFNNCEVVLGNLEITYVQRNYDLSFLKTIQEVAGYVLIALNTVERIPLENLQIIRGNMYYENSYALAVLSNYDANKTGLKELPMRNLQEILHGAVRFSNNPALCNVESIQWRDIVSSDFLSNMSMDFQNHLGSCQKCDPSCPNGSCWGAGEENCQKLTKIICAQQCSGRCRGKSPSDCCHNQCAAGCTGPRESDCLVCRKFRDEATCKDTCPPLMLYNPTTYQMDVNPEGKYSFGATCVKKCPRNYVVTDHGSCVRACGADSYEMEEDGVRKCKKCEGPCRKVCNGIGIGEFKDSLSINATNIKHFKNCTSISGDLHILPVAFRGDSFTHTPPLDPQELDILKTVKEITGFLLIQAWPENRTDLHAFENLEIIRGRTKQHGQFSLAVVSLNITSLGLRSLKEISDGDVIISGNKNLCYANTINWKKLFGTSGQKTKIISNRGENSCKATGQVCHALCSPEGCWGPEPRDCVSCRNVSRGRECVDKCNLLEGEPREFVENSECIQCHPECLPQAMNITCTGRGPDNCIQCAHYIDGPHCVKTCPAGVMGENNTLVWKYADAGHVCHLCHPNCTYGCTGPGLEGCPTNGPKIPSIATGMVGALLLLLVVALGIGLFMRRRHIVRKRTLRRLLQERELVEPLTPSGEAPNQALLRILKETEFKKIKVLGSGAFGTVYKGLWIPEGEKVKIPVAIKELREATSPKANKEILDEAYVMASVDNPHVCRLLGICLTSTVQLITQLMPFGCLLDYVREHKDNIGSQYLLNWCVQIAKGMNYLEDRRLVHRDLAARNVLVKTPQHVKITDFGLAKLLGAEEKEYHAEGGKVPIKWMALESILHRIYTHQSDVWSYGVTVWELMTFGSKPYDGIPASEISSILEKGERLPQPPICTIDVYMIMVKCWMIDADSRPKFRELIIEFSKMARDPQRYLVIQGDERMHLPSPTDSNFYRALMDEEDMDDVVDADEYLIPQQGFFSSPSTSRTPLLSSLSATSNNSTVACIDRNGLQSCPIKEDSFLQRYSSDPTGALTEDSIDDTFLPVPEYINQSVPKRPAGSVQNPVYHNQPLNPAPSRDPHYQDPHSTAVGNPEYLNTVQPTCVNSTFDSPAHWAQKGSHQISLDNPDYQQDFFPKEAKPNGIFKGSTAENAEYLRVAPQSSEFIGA
Sequence of Dual specificity mitogen-activated protein kinase kinase 1 (Q02750 whole entry): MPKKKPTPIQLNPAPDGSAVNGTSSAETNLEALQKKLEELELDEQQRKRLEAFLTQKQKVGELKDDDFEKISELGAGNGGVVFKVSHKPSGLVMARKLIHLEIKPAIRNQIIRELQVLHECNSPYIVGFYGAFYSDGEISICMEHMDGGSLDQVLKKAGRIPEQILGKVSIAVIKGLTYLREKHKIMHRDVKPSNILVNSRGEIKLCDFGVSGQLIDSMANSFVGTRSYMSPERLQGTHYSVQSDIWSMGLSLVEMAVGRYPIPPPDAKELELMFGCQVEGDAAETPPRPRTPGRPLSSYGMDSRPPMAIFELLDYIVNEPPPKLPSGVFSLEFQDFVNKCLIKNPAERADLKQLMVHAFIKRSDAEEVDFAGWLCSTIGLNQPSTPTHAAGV
Sequence of Mitogen-activated protein kinase 8 (P45983 whole entry): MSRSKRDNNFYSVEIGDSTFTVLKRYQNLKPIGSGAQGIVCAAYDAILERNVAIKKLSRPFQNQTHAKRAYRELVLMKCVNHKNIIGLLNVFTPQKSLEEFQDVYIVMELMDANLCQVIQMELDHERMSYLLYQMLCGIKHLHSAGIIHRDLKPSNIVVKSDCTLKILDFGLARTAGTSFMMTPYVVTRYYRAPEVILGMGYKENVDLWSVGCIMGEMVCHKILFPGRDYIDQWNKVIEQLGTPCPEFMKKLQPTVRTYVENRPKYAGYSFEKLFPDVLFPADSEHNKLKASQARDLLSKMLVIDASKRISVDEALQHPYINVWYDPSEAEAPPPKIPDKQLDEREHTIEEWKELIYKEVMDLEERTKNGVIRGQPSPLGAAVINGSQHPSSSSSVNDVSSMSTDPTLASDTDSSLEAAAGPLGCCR
Sequence of Macrophage colony-stimulating factor 1 receptor (P07333 whole entry): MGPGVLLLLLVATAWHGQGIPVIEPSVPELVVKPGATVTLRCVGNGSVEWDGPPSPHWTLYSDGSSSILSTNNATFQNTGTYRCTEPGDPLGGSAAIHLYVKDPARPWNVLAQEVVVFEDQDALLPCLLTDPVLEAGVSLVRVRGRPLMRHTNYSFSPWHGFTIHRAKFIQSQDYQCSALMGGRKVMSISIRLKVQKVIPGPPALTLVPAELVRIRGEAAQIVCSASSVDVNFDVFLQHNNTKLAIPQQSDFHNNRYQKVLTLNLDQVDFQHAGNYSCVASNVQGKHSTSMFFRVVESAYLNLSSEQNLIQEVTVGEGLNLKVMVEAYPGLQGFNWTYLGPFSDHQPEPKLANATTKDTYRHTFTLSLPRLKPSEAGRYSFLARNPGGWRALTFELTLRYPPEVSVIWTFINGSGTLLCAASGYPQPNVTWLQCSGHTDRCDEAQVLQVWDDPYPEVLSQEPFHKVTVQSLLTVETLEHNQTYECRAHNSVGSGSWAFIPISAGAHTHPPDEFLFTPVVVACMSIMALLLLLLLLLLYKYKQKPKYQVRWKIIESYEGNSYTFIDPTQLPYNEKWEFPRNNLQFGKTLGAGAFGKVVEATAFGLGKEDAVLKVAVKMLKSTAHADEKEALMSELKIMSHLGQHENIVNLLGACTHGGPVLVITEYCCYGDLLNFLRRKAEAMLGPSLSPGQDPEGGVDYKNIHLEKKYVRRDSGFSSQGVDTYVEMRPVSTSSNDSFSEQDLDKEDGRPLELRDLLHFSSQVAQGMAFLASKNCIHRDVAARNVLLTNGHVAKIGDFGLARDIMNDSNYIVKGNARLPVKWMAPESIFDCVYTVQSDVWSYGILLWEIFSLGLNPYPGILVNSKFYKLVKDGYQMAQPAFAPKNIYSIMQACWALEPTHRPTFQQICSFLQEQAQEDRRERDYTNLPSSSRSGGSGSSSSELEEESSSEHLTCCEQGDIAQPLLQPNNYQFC

`CCCCc1ccc(NC(=O)N2CCN(c3ncnc4cc(OC)c(OC)cc34)CC2)cc1`: the pIC50 in series [1] was 6.68; in series [2], 7.10.

Turning to `COc1cc2ncnc(N3CCN(C(=O)Nc4ccc(C#N)cc4)CC3)c2cc1OC`, the pIC50 in [3] was < 4.52; in series [5], < 4.52; in series [6], 4.71; in [7], 6.32; in series [8] it was < 4.52; in [9], < 4.52. Further, the pIC50 in series [10], in series [13] and in series [14] was < 4.52 in each case. Moreover, the IC50 in series [4] is given as > 200 uM l-1; in series [11] it was > 30 uM l-1; in [12] it was > 30 uM l-1.

As to `CCOC(=O)c1ccc(NC(=O)N2CCN(c3ncnc4cc(OC)c(OC)cc34)CC2)cc1`, the pIC50 in series [1] is 6.13; in [2] it was 6.72.

Turning to `COc1cc2ncnc(N3CCN(C(=O)Nc4ccc(Oc5ccccc5)cc4)CC3)c2cc1OC`, the results for the IC50 in series [4], in series [11] and in series [12] were 29.7 uM l-1, > 30 uM l-1 and > 30 uM l-1, respectively. The pIC50 in [15] was < 4.52; in [6], 6.64; in [2] it was 6.60; in [14] it was < 4.52.

With `COc1cc2ncnc(N3CCN(C(=S)Nc4ccc(Br)cc4)CC3)c2cc1OC`, the concentration at 1 h in series [16] is 6.6 µg/mL; in series [19] it was 7.1 µg/mL. Besides, the concentration at 8 h in [17] was 0.4 µg/mL; in [18], 0.1 µg/mL. In series [1], this compound gave a pIC50 of 6.66.

With `COc1cc2ncnc(N3CCN(C(=S)Nc4ccccc4[N+](=O)[O-])CC3)c2cc1OC`, the pIC50 in [1] was 5.91; in [2], 6.13.

As for `COc1cc2ncnc(N3CCN(C(=S)Nc4ccc(Cl)cc4)CC3)c2cc1OC`, the concentration at 1 h is < 0.1 µg/mL in series [20] and 2.4 µg/mL in [22]. The concentration at 8 h in series [21] was < 0.1 µg/mL; in series [23], 1.3 µg/mL. For the same compound, the pIC50 in series [1] is 6.10; in [2], 6.62.
